Reference: ChEMBL document CHEMBL1156780, “6-(Het)aryl-7-deazapurine ribonucleosides as novel potent cytostatic agents” (J Med Chem, 2010)

What was measured:
[1] = Cytostatic activity against human Hs578 cells after 5 days by SRB assay; type: functional; details: Hs578, 120 h
Method in brief: (§1)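 Cells seeded in RPMI (colon, breast, lung lines), MEM (Du145) or F12K (PC3) with 10% FBS, 37 °C overnight. Day-zero plates fixed with cold 10% TCA. Compounds added as 5-fold serial dilutions for 5 days. Fixed, stained with 0.057% SRB in 1% acetic acid, dye solubilized in 10 mM Tris pH 10.5, A500 read. Growth % corrected for day-0 OD; GIC₅₀ from sigmoidal fit.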

CCRF-CEM [2] = test: Cell cycle arrest in human CCRF-CEM assessed as accumulation at G1 phase at 1 x GIC50 after 24 hrs by flow cytometry; type: functional
Method in brief: (§2)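 Subconfluent CCRF-CEM (5 × 10⁵ cells/mL, RPMI 1640 + 10% FCS, 37 °C CO₂) exposed 24 h at 1× or 5× GIC₅₀, vehicle controls alongside. Cells fixed overnight in 70% ethanol at -20 °C, hypotonic citrate wash, RNase 50 μg/mL, propidium iodide stain, 488 nm flow cytometry. Sub-G1 = particles with PI content below G0/G1 cells. Reported as % of total cells.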

CCRF-CEM [3] = test: Cell cycle arrest in human CCRF-CEM assessed as accumulation at G2/M phase at 1 x GIC50 after 24 hrs by flow cytometry; type: functional; method in brief: as §2
HL-60 = test: Cytotoxicity against human HL60 cells after 3 days by XTT assay; type: functional, cell-based; details: HL-60, 72 h
Method in brief: (§3)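 Cell viability of CCRF-CEM, HL60 and HeLa cells measured by XTT assay after 72 h incubation with compounds. IC₅₀ taken as mean of 2–4 independent experiments.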

DU-145 [4] = test: Cytostatic activity against human DU145 cells after 5 days by SRB assay; type: functional; details: DU-145, 120 h; method in brief: as §1
CCRF-CEM [5] = test: Inhibition of RNA synthesis in human CCRF-CEM assessed as assessed as BrdU incorporation at 5 x GIC50 after 24 by flow cytometry; type: functional; design: scale not given: the % may be the effect or the level left
Method in brief: (§4)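 CCRF-CEM culture as for cell cycle (24 h, 1× or 5× GIC₅₀). Cells pulsed 30 min with 1 mM bromouridine before harvest. Fixed in 1% paraformaldehyde/0.05% NP-40. Stained with anti-BrdU antibody cross-reacting with BrU, then FITC secondary, PI and RNase A. BrU+ cells quantified by 488 nm flow cytometry.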

CCRF-CEM [6] = test: Inhibition of DNA synthesis in human CCRF-CEM assessed as assessed as BrdU incorporation at 1 x GIC50 after 24 by flow cytometry; type: functional; design: scale not given: the % may be the effect or the level left
Method in brief: (§5)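 Culture as for cell cycle work (CCRF-CEM, 24 h, 1× or 5× GIC₅₀). Pulse with 10 μM BrdU for 30 min before harvest. Fixed in 70% ethanol, DNA denatured in 2 M HCl, neutralized with 0.1 M borax. Stained with anti-BrdU and FITC secondary, plus PI 0.1 mg/mL and RNase A. BrdU+ cells counted by flow cytometry.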

CCRF-CEM [7] = test: Antimitotic activity in human CCRF-CEM cells assessed as decrease in mitotic histone H3 at 5 x GIC50; type: functional; design: scale not given: the % may be the effect or the level left
Method in brief: (§6)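 CCRF-CEM cells seeded subconfluent at 5 × 10⁵ cells/mL in RPMI 1640 with 10% FCS, 10 mM glutamine, penicillin/streptomycin, 37 °C humidified CO₂. Exposed 24 h at 1× or 5× GIC₅₀; vehicle controls harvested at 24 h. Ethanol-fixed cells labelled with anti-phospho-histone H3 Ser10 and mitotic cells counted by flow cytometry as % of total population.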

BT-549 = test: Cytotoxicity against human BT549 cells after 5 days by SRB assay; type: functional; details: BT-549, 120 h; method in brief: as §1
CCRF-CEM [8] = test: Cell cycle arrest in human CCRF-CEM assessed as accumulation at S phase at 5 x GIC50 after 24 hrs by flow cytometry; type: functional; method in brief: as §2
A549 = test: Cytostatic activity against human A549 cells after 5 days by SRB assay; type: functional; details: A549, 120 h; method in brief: as §1
[9] = Cytotoxicity against human HeLaS3 cells after 3 days by XTT assay; type: functional, cell-based; details: HeLa S3, 72 h
PC-3 = test: Cytotoxicity against human PC3 cells after 5 days by SRB assay; type: functional; details: PC-3, 120 h; method in brief: as §1
CCRF-CEM [10] = test: Cell cycle arrest in human CCRF-CEM assessed as accumulation at S phase at 1 x GIC50 after 24 hrs by flow cytometry; type: functional; method in brief: as §2
CCRF-CEM [11] = test: Cell cycle arrest in human CCRF-CEM assessed as accumulation at subG1 phase at 1 x GIC50 after 24 hrs by flow cytometry; type: functional; method in brief: as §2
CCRF-CEM [12] = test: Cell cycle arrest in human CCRF-CEM assessed as accumulation at G1 phase at 5 x GIC50 after 24 hrs by flow cytometry; type: functional; method in brief: as §2
CCRF-CEM [13] = test: Inhibition of DNA synthesis in human CCRF-CEM assessed as assessed as BrdU incorporation at 5 x GIC50 after 24 by flow cytometry; type: functional; design: scale not given: the % may be the effect or the level left; method in brief: as §5
HCT-15 = test: Cytotoxicity against human HCT15 cells after 5 days by SRB assay; type: functional; details: HCT-15, 120 h; method in brief: as §1
CCRF-CEM [14] = test: Cytotoxicity against human CCRF-CEM cells after 3 days by XTT assay; type: functional, cell-based; details: 72 h; method in brief: as §3
CCRF-CEM [15] = test: Cell cycle arrest in human CCRF-CEM assessed as accumulation at subG1 phase at 5 x GIC50 after 24 hrs by flow cytometry; type: functional; method in brief: as §2
CCRF-CEM [16] = test: Inhibition of RNA synthesis in human CCRF-CEM assessed as assessed as BrdU incorporation at 1 x GIC50 after 24 by flow cytometry; type: functional; design: scale not given: the % may be the effect or the level left; method in brief: as §4
CCRF-CEM [17] = test: Antimitotic activity in human CCRF-CEM cells assessed as decrease in mitotic histone H3 at 1 x GIC50; type: functional; design: scale not given: the % may be the effect or the level left; method in brief: as §6
CCRF-CEM [18] = test: Cell cycle arrest in human CCRF-CEM assessed as accumulation at G2/M phase at 5 x GIC50 after 24 hrs by flow cytometry; type: functional; method in brief: as §2
NCI-H23 = test: Cytotoxicity against human NCI-H23 cells after 5 days by SRB assay; type: functional; details: NCI-H23, 120 h; method in brief: as §1
HCT-116 = test: Cytostatic activity against human HCT116 cells after 5 days by SRB assay; type: functional; details: HCT-116, 120 h; method in brief: as §1
DU-145 [19] = test: Cellular uptake ion human DU145 cells assessed as triphosphate level measured per million cells after 24 hrs
DU-145 [20] = test: Cellular uptake ion human DU145 cells measured per million cells after 6 hrs; type: functional
Method in brief: (§7)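 Du145 cells incubated with 10 μM compound for 6 or 24 h, PBS-washed, trypsinized, pelleted, spun through Nyosil M25 oil. Extracts analysed by LC/MS/MS for parent nucleoside, monophosphate and triphosphate. Standards and QC samples prepared in untreated-cell extracts. Expressed as pmol per million cells.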

DU-145 [21] = test: Cellular uptake ion human DU145 cells measured per million cells after 24 hrs; type: functional; method in brief: as §7
CCRF-CEM [22] = test: Inhibition of DNA synthesis in human CCRF-CEM assessed as assessed as BrdU incorporation after 24 by flow cytometry; type: functional
CCRF-CEM [23] = test: Inhibition of RNA synthesis in human CCRF-CEM assessed as assessed as BrdU incorporation after 24 by flow cytometry; type: functional
DU-145 [24] = test: Cellular uptake ion human DU145 cells assessed as monophosphate level measured per million cells after 24 hrs; type: functional; method in brief: as §7
DU-145 [25] = test: Cellular uptake ion human DU145 cells assessed as monophosphate level measured per million cells after 6 hrs; type: functional; method in brief: as §7
DU-145 [26] = test: Cellular uptake ion human DU145 cells assessed as triphosphate level measured per million cells after 6 hrs

SMILES | GI50 [1] | Activity (CCRF-CEM [2]) | Activity (CCRF-CEM [3]) | IC50 (HL-60) | GI50 (DU-145 [4]) | Activity (CCRF-CEM [5]) | Activity (CCRF-CEM [6]) | Activity (CCRF-CEM [7]) | GI50 (BT-549) | Activity (CCRF-CEM [8]) | GI50 (A549) | IC50 [9] | Activity (CCRF-CEM [10]) | Activity (CCRF-CEM [11]) | Activity (CCRF-CEM [12]) | Activity (CCRF-CEM [13]) | Activity (CCRF-CEM [15]) | Activity (CCRF-CEM [16]) | Activity (CCRF-CEM [17]) | Activity (CCRF-CEM [18]) | further results
OC[C@H]1O[C@@H](n2cc(F)c3c(-c4cccs4)ncnc32)[C@H](O)[C@@H]1O | 130 nM | 43.9% | 9.3% | 4300 nM | 9 nM | 5.7% | 56.2% | 0.47% | 81 nM | 50.5% | 61 nM | 4300 nM | 46.7% | 17.1% | 40.4% | 47% | 43.4% | 28.4% | 0.85% | 9.1% | GI50 (PC-3): 90 nM; GI50 (HCT-15): 18 nM; IC50 (CCRF-CEM [14]): 270 nM; GI50 (NCI-H23): 1500 nM; GI50 (HCT-116): 9 nM
OC[C@H]1O[C@@H](n2ccc3c(-c4ccoc4)ncnc32)[C@H](O)[C@@H]1O | 260 nM | 55.6% | 7.1% | 1500 nM | 36 nM | 7.2% | 44.6% | 0.39% | 35 nM | 39.7% | 73 nM | 4600 nM | 37.3% | 39.8% | 54.4% | 28.9% | 61.2% | 14% | 0.84% | 5.9% | GI50 (PC-3): 96 nM; GI50 (HCT-15): 86 nM; IC50 (CCRF-CEM [14]): 1900 nM; GI50 (NCI-H23): 280 nM; GI50 (HCT-116): 92 nM
OC[C@H]1O[C@@H](n2ccc3c(-c4ccco4)ncnc32)[C@H](O)[C@@H]1O | 49 nM | 44.9% | 12.9% | 810 nM | 7 nM | 4.7% | 54.3% | 0.48% | 12 nM | 44.6% | 88 nM | 770 nM | 42.2% | 16.5% | 46.7% | 31.3% | 60.2% | 28.7% | 1.21% | 6.8% | triphosphate (NTP) level (DU-145 [19]): 109 pmol; Activity (DU-145 [20]): 950 pmol; Activity (DU-145 [21]): 207 pmol; GI50 (PC-3): 14 nM; inhibition (INH) (CCRF-CEM [22]): 31.33%; inhibition (INH) (CCRF-CEM [23]): 4.7%; Activity (DU-145 [24]): 6842 pmol; Activity (DU-145 [25]): 4124 pmol; GI50 (HCT-15): 20 nM; IC50 (CCRF-CEM [14]): 310 nM; triphosphate (NTP) level (DU-145 [26]): 88.4 pmol; GI50 (NCI-H23): 130 nM; GI50 (HCT-116): 78 nM
OC[C@H]1O[C@@H](n2cc(Cl)c3c(-c4ccco4)ncnc32)[C@H](O)[C@@H]1O | > 10000 nM |  |  | 21600 nM | > 10000 nM |  |  |  |  |  | > 10000 nM | > 40000 nM |  |  |  |  |  |  |  |  | triphosphate (NTP) level (DU-145 [19]): 21.2 pmol; Activity (DU-145 [20]): 20.1 pmol; Activity (DU-145 [21]): 45 pmol; Activity (DU-145 [24]): 332 pmol; Activity (DU-145 [25]): 164 pmol; IC50 (CCRF-CEM [14]): 3800 nM; triphosphate (NTP) level (DU-145 [26]): 19.2 pmol; GI50 (HCT-116): > 10000 nM
OC[C@H]1O[C@@H](n2ccc3c(-c4cccs4)ncnc32)[C@H](O)[C@@H]1O | 100 nM | 45.5% | 12.2% | 1200 nM | 9 nM | 3.5% | 55.5% | 0.44% | 23 nM | 47% | 45 nM | 8800 nM | 42.2% | 13.7% | 47% | 38.3% | 55% | 28.5% | 0.87% | 6% | GI50 (PC-3): 33 nM; GI50 (HCT-15): 78 nM; IC50 (CCRF-CEM [14]): 290 nM; GI50 (NCI-H23): 430 nM; GI50 (HCT-116): 49 nM
Nc1nc(Cl)nc2c1ncn2[C@H]1C[C@H](O)[C@@H](CO)O1 [CLADRIBINE] |  | 73.2% | 1.9% |  |  | 41.3% | 32.1% | 0.44% |  | 30.8% |  |  | 24.9% | 48% | 61.6% | 13% | 61.5% | 46.2% | 0.85% | 7.6% | inhibition (INH) (CCRF-CEM [22]): 9.54%; inhibition (INH) (CCRF-CEM [23]): 44.77%
Nc1ccn([C@@H]2O[C@H](CO)[C@@H](O)C2(F)F)c(=O)n1 [GEMCITABINE] |  | 27.1% | 0.6% |  |  | 44.8% | 56.7% | 0.53% | 4 nM | 30.5% |  |  | 72.3% | 24.1% | 67.1% | 9.5% | 54% | 54.7% | 0.78% | 2.3% | GI50 (PC-3): 6 nM; GI50 (HCT-15): 3 nM; GI50 (NCI-H23): 2 nM
